The values below come from ChEMBL document CHEMBL1914438, “Synthesis and biological activity of novel N-cycloalkyl-(cycloalkylaryl)-2-[(3-R-2-oxo-2H-[1,2,4]triazino[2,3-c]quinazoline-6-yl)thio]acetamides” (2011).

The source made the active and inactive calls. No cut-off for these calls is given here.

Experiment [1] concerns Photobacterium leiognathi. The experiment is described as follows: Antibacterial activity against Photobacterium leiognathi Sh1 assessed as inhibition of bacterial luminescence at 0.1 mg/mL after 10 mins by bioluminometry-based acute action test. The format is functional. More on the design: scale not given: the % may be the effect or the level left. The method in brief:
(§1)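 Marine P. leiognathi Sh1 (Azov Sea shrimp isolate) diluted in chloride solution to 10^5 cells/mL; compounds suspended in DMSO mixed with 1 mL bacterial suspension. Acute test: 10 min at 25 °C, then bioluminescence measured by bioluminometer as % of compound-free control. Tetracycline reference.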

In experiment [2] the test system is Photobacterium leiognathi. The experiment is described as follows: Antibacterial activity against Photobacterium leiognathi Sh1 assessed as inhibition of bacterial luminescence at 0.1 mg/mL after 10 mins by bioluminometry-based chronic action test. The format is functional. More on the design: scale not given: the % may be the effect or the level left. In a few lines:
(§2)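 Chronic (growth plus luminescence) test with P. leiognathi Sh1 at 10^5 cells/mL in chloride solution, compounds added in DMSO. After 10 min at 25 °C, growth medium added at 1:50 and the mix incubated 16–18 h at 30 °C. Luminescence then measured by bioluminometer as % of untreated control. Tetracycline reference.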

Experiment [3] has as its system Photobacterium leiognathi. Nature of the experiment: Antibacterial activity against Photobacterium leiognathi Sh1 assessed as inhibition of bacterial luminescence at 0.25 mg/mL after 10 mins by bioluminometry-based chronic action test. The format is functional. Set-up: scale not given: the % may be the effect or the level left. In a few lines:
as §2

Experiment [4] concerns Escherichia coli. Nature of the experiment: Antibacterial activity against Escherichia coli at 1 to 5 mg/mL after 24 hrs by stiff-plate agar-diffusion method. The format is functional, organism-based. In a few lines:
(§3)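 Agar diffusion (stiff plate) with test substances at 5 mg/mL in grooves, allowed to diffuse into nutrient agar; inoculum 10^9 c.f.u./mL; bacteria incubated 24 h at 35 °C. Read-out: inhibition zone diameter (not sensitive 11–15 mm, sensitive 16–25 mm, highly sensitive >25 mm). Vancomycin and oxacillin as standards; three repeats.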

Experiment [5] has as its system Staphylococcus aureus. The experiment is described as follows: Antibacterial activity against Staphylococcus aureus at 1 to 5 mg/mL after 24 hrs by stiff-plate agar-diffusion method. The format is functional, organism-based. In a few lines:
as §3
For orientation: In agar diffusion tests the substance spreads into inoculated agar from a disc or well.

In experiment [6] the test system is Mycobacterium. The experiment is described as follows: Antibacterial activity against Mycobacterium luteum at 1 to 5 mg/mL after 24 hrs by stiff-plate agar-diffusion method. The format is functional, organism-based. The method in brief:
as §3

Experiment [7] deals with Yamadazyma tenuis. Nature of the experiment: Antifungal activity against Candida tenuis at 1 to 5 mg/mL after 48 to 72 hrs by stiff-plate agar-diffusion method. The format is functional, organism-based. In a few lines:
(§4)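 Fungal plates run by stiff-plate agar diffusion, substances applied to grooves at 5 mg/mL; 10^9 c.f.u./mL cells; incubation 48–72 h at 28–30 °C. Inhibition zone diameter scored (11–15 mm not sensitive, 16–25 mm sensitive, >25 mm highly sensitive). Nystatin standard; experiments done three times.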

For experiment [8], the system named is Aspergillus niger. Nature of the experiment: Antifungal activity against Aspergillus niger at 1 to 5 mg/mL after 48 to 72 hrs by stiff-plate agar-diffusion method. Format: functional, organism-based. The method in brief: as §4
Experiment [9] concerns Photobacterium leiognathi. The experiment is described as follows: Antibacterial activity against Photobacterium leiognathi Sh1 assessed as inhibition of bacterial luminescence at 0.025 mg/mL after 10 mins by bioluminometry-based chronic action test. Format: functional. More on the design: scale not given: the % may be the effect or the level left. The method in brief:
as §2

The subject of experiment [10] is Photobacterium leiognathi. The experiment is described as follows: Antibacterial activity against Photobacterium leiognathi Sh1 assessed as inhibition of bacterial luminescence at 0.25 mg/mL after 10 mins by bioluminometry-based acute action test. Set-up: scale not given: the % may be the effect or the level left. The format is functional. The method in brief:
as §1

For experiment [11], the system named is Photobacterium leiognathi. The experiment is described as follows: Antibacterial activity against Photobacterium leiognathi Sh1 assessed as inhibition of bacterial luminescence at 0.025 mg/mL after 10 mins by bioluminometry-based acute action test. Set-up: scale not given: the % may be the effect or the level left. The format is functional. In a few lines:
as §1

Experiment [12] deals with Escherichia coli. The experiment is described as follows: Antibacterial activity against Escherichia coli assessed as zone of inhibition at 0.01 mg/mL after 24 hrs by stiff-plate agar-diffusion method. Format: functional. In a few lines: (§5)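 Stiff-plate agar diffusion. Inoculum 10^9 c.f.u./mL. Compounds were streaked across grooves in the agar nutrient plate and left to diffuse. Plates were incubated 24 h at 35 °C. Read-out was inhibition zone diameter: 11–15 mm not sensitive, 16–25 mm sensitive, >25 mm highly sensitive. Vancomycin and oxacillin were the standards. Three repeats.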

In experiment [13] the test system is Staphylococcus aureus. Nature of the experiment: Antibacterial activity against Staphylococcus aureus assessed as zone of inhibition at 0.01 mg/mL after 24 hrs by stiff-plate agar-diffusion method. The format is functional. In a few lines: as §5
Experiment [14] has as its system Mycobacterium. Nature of the experiment: Antibacterial activity against Mycobacterium luteum assessed as zone of inhibition at 0.01 mg/mL after 24 hrs by stiff-plate agar-diffusion method. Format: functional. The method in brief: as §5
The test system of experiment [15] is Yamadazyma tenuis. The experiment is described as follows: Antifungal activity against Candida tenuis assessed as zone of inhibition at 0.01 mg/mL after 48 to 72 hrs by stiff-plate agar-diffusion method. Format: functional. The method in brief:
(§6)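 Fungi were tested by stiff-plate agar diffusion from a 10^9 c.f.u./mL inoculum. Compounds were placed in agar grooves and allowed to diffuse. Incubation was 48–72 h at 28–30 °C. Inhibition zone diameter was scored as not sensitive (11–15 mm), sensitive (16–25 mm) or highly sensitive (>25 mm). Nystatin was the standard. Experiments were done in triplicate.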

For experiment [16], the system named is Aspergillus niger. Nature of the experiment: Antifungal activity against Aspergillus niger assessed as zone of inhibition at 0.01 mg/mL after 48 to 72 hrs by stiff-plate agar-diffusion method. The format is functional. In a few lines: as §6
For experiment [17], the system named is Escherichia coli. Nature of the experiment: Antibacterial activity against Escherichia coli assessed as zone of inhibition at 0.5 mg/mL after 24 hrs by stiff-plate agar-diffusion method. The format is functional. Conditions: read-out: DIZ.
Experiment [18] relates to Escherichia coli. The experiment is described as follows: Antibacterial activity against Escherichia coli assessed as zone of inhibition at 0.1 mg/mL after 24 hrs by stiff-plate agar-diffusion method. The following applies: read-out: DIZ. Format: functional.
Experiment [19] deals with Staphylococcus aureus. The experiment is described as follows: Antibacterial activity against Staphylococcus aureus assessed as zone of inhibition at 0.5 mg/mL after 24 hrs by stiff-plate agar-diffusion method. Format: functional. Conditions: read-out: DIZ.
In experiment [20] the test system is Staphylococcus aureus. The experiment is described as follows: Antibacterial activity against Staphylococcus aureus assessed as zone of inhibition at 0.1 mg/mL after 24 hrs by stiff-plate agar-diffusion method. The format is functional. The following applies: read-out: DIZ.
Experiment [21] deals with Mycobacterium. Nature of the experiment: Antibacterial activity against Mycobacterium luteum assessed as zone of inhibition at 0.5 mg/mL after 24 hrs by stiff-plate agar-diffusion method. The format is functional. Conditions: read-out: DIZ.
Experiment [22] relates to Mycobacterium. The experiment is described as follows: Antibacterial activity against Mycobacterium luteum assessed as zone of inhibition at 0.1 mg/mL after 24 hrs by stiff-plate agar-diffusion method. The format is functional. Conditions: read-out: DIZ.
Experiment [23] deals with Yamadazyma tenuis. Nature of the experiment: Antifungal activity against Candida tenuis assessed as zone of inhibition at 0.5 mg/mL after 48 to 72 hrs by stiff-plate agar-diffusion method. The format is functional. Conditions: read-out: DIZ.
Experiment [24] concerns Yamadazyma tenuis. Nature of the experiment: Antifungal activity against Candida tenuis assessed as zone of inhibition at 0.1 mg/mL after 48 to 72 hrs by stiff-plate agar-diffusion method. Format: functional. The following applies: read-out: DIZ.
Experiment [25] has as its system Aspergillus niger. Nature of the experiment: Antifungal activity against Aspergillus niger assessed as zone of inhibition at 0.1 mg/mL after 48 to 72 hrs by stiff-plate agar-diffusion method. The following applies: read-out: DIZ. Format: functional.
For experiment [26], the system named is Aspergillus niger. Nature of the experiment: Antifungal activity against Aspergillus niger assessed as zone of inhibition of late spore formation at 0.5 mg/mL after 48 to 72 hrs by stiff-plate agar-diffusion method. The format is functional. The following applies: read-out: DIZ.
Experiment [27] has as its system Photobacterium leiognathi. The experiment is described as follows: Antibacterial activity against Photobacterium leiognathi Sh1 at 0.1 to 0.25 ug/mL. Format: functional, organism-based.

For the molecule `O=C(CSc1nc2ccccc2c2nc(=O)c(-c3ccccc3)nn12)Nc1ccc(C23CC4CC(CC(C4)C2)C3)cc1`, the Activity was determined as 80.88% in experiment [1]; 111.25% in experiment [2]; 66.25% in experiment [3]; 118.75% in experiment [9]; 54.41% in [10]; 102.94% in experiment [11]. Also, the result in the experiment with Escherichia coli [4], in the experiment on Staphylococcus aureus [5], in the experiment with Mycobacterium [6], in the experiment on Yamadazyma tenuis [7] and in the experiment on Aspergillus niger [8] was inactive.
As for NYSTATIN, the inhibition zone (IZ) with Escherichia coli [12] was 0 mm; in the experiment with Staphylococcus aureus [13], 11 mm; in the experiment with Mycobacterium [14], 15 mm; in the experiment with Yamadazyma tenuis [15] it was 24 mm; in the experiment on Aspergillus niger [16], 25 mm.
Regarding `Cc1nn2c(SCC(=O)NC34CC5CC(CC(C5)C3)C4)nc3ccccc3c2nc1=O`, the Activity in experiment [1] is listed as 0%; in experiment [2], 1.88%; in experiment [3], 0%; in [9], 25%; in experiment [10], 0%; in experiment [11], 36%. Moreover, the outcome with Escherichia coli [4], in the experiment on Staphylococcus aureus [5], in the experiment on Mycobacterium [6], in the experiment on Yamadazyma tenuis [7] and in the experiment with Aspergillus niger [8] was inactive.
Take `Cc1nn2c(SCC(=O)Nc3ccc(C45CC6CC(CC(C6)C4)C5)cc3)nc3ccccc3c2nc1=O`: the Activity in experiment [1] was determined as 65.71%; in experiment [2], 94.57%; in experiment [3], 50%; in experiment [9] it was 86.96%; in experiment [10], 32.86%; in [11] it was 90%. The zone of inhibition at 500 µg/mL in the experiment on Escherichia coli [17] came to 0 mm; in the experiment with Staphylococcus aureus [19], 0 mm; with Mycobacterium [21], 0 mm; in the experiment on Yamadazyma tenuis [23], 0 mm; in the experiment on Aspergillus niger [26] it was 21 mm. The zone of inhibition at 100 µg/mL with Escherichia coli [18], in the experiment with Staphylococcus aureus [20], with Mycobacterium [22], with Yamadazyma tenuis [24] and with Aspergillus niger [25] was 0 mm throughout.
Consider `Cc1n[nH]c(-c2ccccc2N)nc1=O`, for which, in experiment [27], the outcome was Active.
For `O=C(CSc1nc2ccccc2c2nc(=O)c(-c3ccccc3)nn12)NC12CC3CC(CC(C3)C1)C2`, the Activity in [1] was 80.43%; in [2], 85.71%; in [3] it was 78.57%; in [9] it was 97.14%; in experiment [10], 56.52%; in experiment [11], 86.96%. Further, the result in the experiment on Escherichia coli [4], in the experiment on Staphylococcus aureus [5], in the experiment with Mycobacterium [6], in the experiment on Yamadazyma tenuis [7] and in the experiment with Aspergillus niger [8] was inactive.
